What is called Ki is the equilibrium dissociation constant of an inhibitor or competing ligand from its target. A higher Ki goes with lower affinity.

The structures appear in SMILES notation.

The target of test [1] is Coagulation factor VII/tissue factor (Homo sapiens) (UniProt P08709+P13726). Briefly: Anticoagulant potency in human plasma by PT assay. The test is classed as functional, cell-free. A digest of the protocol:
(§1)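 Clotting time measured at 37 °C in human plasma on an automated coagulometer, following the manufacturer's instructions. Tissue-factor-dependent clotting was read by PT. Tissue-factor-independent (intrinsic pathway) clotting was read by aPTT.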

For a further test, the target named is T1, Coagulation factor VII (Homo sapiens, UniProt P08709).
T1 sequence (P08709 whole entry): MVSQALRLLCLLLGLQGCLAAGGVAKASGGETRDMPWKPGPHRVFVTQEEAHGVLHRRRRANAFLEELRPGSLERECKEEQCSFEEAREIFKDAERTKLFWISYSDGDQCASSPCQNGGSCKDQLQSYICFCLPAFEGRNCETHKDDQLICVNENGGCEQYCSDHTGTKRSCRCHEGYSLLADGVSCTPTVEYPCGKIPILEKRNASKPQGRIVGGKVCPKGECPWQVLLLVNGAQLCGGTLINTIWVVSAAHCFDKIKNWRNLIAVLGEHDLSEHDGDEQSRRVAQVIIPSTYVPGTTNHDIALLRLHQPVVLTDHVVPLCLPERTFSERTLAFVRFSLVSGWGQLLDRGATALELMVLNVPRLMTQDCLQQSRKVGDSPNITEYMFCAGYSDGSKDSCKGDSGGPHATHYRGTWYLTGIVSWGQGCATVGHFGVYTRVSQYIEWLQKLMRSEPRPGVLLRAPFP
Briefly: Binding affinity to f7a/TF complex.

Test [2] can be described thus: Anticoagulant potency in human plasma by aPTT assay. The format is functional. In a few lines: as §1
For a further test, the target named is Trypsin (Homo sapiens, UniProt P07477+P07478+P35030). Put plainly: Binding affinity to trypsin. The test is classed as protein assay.
Another test has as its target Prothrombin (Homo sapiens, UniProt P00734). Briefly: Binding affinity to thrombin.
The next test concerns the target Coagulation factor X (Homo sapiens, UniProt P00742). Put plainly: Binding affinity to f10a.

Sequence of Coagulation factor X (P00742 41-179 limits assumed): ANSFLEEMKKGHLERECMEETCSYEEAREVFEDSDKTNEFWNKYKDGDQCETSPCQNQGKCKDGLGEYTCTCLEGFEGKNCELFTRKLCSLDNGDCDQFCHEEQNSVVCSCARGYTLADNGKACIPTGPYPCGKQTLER
Sequence of Coagulation factor X (P00742 235-488 limits assumed): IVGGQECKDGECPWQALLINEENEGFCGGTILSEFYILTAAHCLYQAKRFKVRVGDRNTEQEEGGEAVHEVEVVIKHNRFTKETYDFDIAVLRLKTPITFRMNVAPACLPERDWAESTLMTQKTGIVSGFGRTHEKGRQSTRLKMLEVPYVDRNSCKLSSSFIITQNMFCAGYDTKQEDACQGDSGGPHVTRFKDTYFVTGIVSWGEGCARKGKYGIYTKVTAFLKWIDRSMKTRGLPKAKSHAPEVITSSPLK

In test [1], `Nc1[nH]ccc2nc(-c3cc(C(=O)O)cc(-c4cccc(CNC(=O)[C@@H](O)Cc5ccccc5)c4)c3O)cc1-2` registered a 2PT of 4.5 µM. Also, the Ki on Coagulation factor VII came out at 0.0013 µM. The 2aPTT in test [2] came out at 3.7 µM.

On to `CC(C)(C(=O)O)c1cc(-c2cccc(CNC(=O)[C@@H](O)Cc3ccccc3)c2)c(O)c(-c2cc3c(N)[nH]ccc-3n2)c1`, for which the 2PT in test [1] turned out to be 6.4 µM. Also, the Ki on Coagulation factor VII is 0.015 µM. Further, the 2aPTT in test [2] was 17 µM.

Consider `O=C(NCc1cccc(-c2cccc(-c3cc4c[nH]ccc-4n3)c2O)c1)[C@@H](O)Cc1ccccc1`, for which the Ki worked out at 12 µM at Trypsin, 0.22 µM at Coagulation factor VII, 100 µM at Prothrombin and 30 µM on Coagulation factor X.

As to `N=C(N)c1ccc2[nH]c(-c3cccc(-c4cc(CNC(N)=O)ccc4O)c3O)nc2c1`, the Ki on Trypsin was determined as 3.6 µM; on Prothrombin it was 90 µM; at Coagulation factor X, 2.7 µM.

Molecule `CC(C)(C(=O)O)c1cc(-c2cccc(CNC(=O)Nc3ccc(C(=O)O)cc3)c2)c(O)c(-c2cc3c(N)[nH]ccc-3n2)c1` returned a 2PT in test [1] of 5.8 µM. At Coagulation factor VII, this molecule yielded an inhibitory constant (Ki) of 0.02 µM. In addition, the 2aPTT in test [2] was >20 µM.

On to `CC(C)(C(=O)O)c1cc(-c2cccc(CNC(=O)Nc3c(F)cccc3F)c2)c(O)c(-c2cc3c(N)[nH]ccc-3n2)c1`, for which the 2PT in test [1] was found to be 2.4 µM. This molecule showed an inhibition constant Ki at Coagulation factor VII of 0.0026 µM. The 2aPTT in test [2] is >20 µM.

Molecule `Nc1[nH]ccc2nc(-c3cccc(-c4cccc(CNC(=O)[C@@H](O)Cc5ccccc5)c4)c3O)cc1-2` showed a 2PT in test [1] of 12 µM. Besides, the Ki on Trypsin is 38 µM; on Coagulation factor VII, 0.081 µM; on Prothrombin, 99 µM; on Coagulation factor X, 54 µM. The same molecule showed a 2aPTT in test [2] of 22 µM.

These data come from ChEMBL document CHEMBL1146904, “Potent 4-amino-5-azaindole factor VIIa inhibitors” (Bioorg Med Chem Lett, 2006).
